Measurements from ChEMBL document CHEMBL2074473, “Inhibitory effect of a bitter melon extract on the P-glycoprotein activity in intestinal Caco-2 cells” (Br J Pharmacol, 2004).

molecular target: T1, ATP-dependent translocase ABCB1 (Homo sapiens, UniProt P08183); test: TP_TRANSPORTER: Daunomycin accumulation in Caco-2 cells; format: functional, cell-based
How it was run: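 Caco-2 monolayers (passages 40–66) grown 14 days on collagen-coated 24-well plates. After two PBS washes and equilibration in HBSS with 4 mM bicarbonate and 10 mM HEPES, pH 7.4, cells were incubated with 40 nM [3H]-daunomycin ± sample for 2 h at 37°C. Ice-cold PBS/0.05% azide washes, Triton X-100 lysis, scintillation counting. Expressed as % of control, mean±s.d., n=3.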

T1 sequence (P08183 whole entry): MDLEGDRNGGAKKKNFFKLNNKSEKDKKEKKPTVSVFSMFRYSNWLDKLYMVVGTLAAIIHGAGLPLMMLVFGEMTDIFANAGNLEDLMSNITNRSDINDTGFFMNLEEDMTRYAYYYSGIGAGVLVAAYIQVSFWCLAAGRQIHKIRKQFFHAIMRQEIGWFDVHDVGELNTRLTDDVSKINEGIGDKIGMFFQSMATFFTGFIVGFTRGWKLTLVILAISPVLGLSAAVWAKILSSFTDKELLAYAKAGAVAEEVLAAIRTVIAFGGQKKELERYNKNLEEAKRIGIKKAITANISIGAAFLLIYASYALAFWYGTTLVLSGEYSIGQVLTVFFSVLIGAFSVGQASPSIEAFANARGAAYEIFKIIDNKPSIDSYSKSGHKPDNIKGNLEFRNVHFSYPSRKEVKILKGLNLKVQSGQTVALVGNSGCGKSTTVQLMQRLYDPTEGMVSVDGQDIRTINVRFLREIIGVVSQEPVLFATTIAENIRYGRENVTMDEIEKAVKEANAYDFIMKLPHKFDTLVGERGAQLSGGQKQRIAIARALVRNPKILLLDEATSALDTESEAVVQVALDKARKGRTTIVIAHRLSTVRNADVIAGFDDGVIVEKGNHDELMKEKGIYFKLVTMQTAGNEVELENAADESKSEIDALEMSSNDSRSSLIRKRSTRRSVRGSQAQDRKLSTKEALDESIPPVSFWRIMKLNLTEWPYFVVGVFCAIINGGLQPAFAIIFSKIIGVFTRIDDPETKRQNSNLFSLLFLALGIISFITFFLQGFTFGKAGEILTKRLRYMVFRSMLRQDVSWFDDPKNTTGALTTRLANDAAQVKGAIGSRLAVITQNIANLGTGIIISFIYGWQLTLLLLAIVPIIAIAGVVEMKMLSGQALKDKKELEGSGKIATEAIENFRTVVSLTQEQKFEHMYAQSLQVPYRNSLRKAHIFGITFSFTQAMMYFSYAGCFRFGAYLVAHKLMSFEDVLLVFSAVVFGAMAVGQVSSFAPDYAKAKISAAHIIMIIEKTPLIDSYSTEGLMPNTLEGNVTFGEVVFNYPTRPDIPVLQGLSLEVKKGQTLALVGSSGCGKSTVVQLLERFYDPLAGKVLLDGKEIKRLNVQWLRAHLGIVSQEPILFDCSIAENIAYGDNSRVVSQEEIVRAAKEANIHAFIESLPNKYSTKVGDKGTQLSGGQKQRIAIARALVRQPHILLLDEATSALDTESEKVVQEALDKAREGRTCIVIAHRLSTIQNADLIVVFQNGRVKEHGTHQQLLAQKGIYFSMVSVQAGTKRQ

Row | Activity | Molecule
1 | is not an inhibitor [-] | CCCCCCCCCCCCCCCC(=O)OCC(CO)OC(=O)CCCCCCCCCCCCCCC (stereo unspecified) [1,2-Dipalmitin]
2 | is not an inhibitor [-] | CCCCCCCCCCCCCCCC(=O)OCC(O)COC(=O)CCCCCCCCCCCCCCC [1,3-Dipalmitin]
3 | inhibitor [+] | CC/C=C/C/C=C/C/C=C/CCCCCCCC(=O)OCC(O)CO (stereo unspecified) [1-Monolinolenin]
4 | inhibitor [+] | CCCCCC/C=C\CCCCCCCC(=O)OCC(O)CO (stereo unspecified) [1-Monopalmitolein]
5 | is not an inhibitor [-] | OCC(O)CO [GLYCERIN]
6 | inhibitor [+] | CCCCCCCCCCCC(=O)OCC(O)CO (stereo unspecified) [GLYCEROL MONOLAURATE]
7 | inhibitor [+] | CCCCCCCCCCCCCCCCCC(=O)OCC(O)CO (stereo unspecified) [GLYCERYL MONOSTEARATE]
8 | is not an inhibitor [-] | CCCCCCCCCCCCCCCC(=O)O [PALMITIC ACID]

Further lines, the molecule ahead of its results:

Row | Molecule | Activity
9 | CCCCCCCCCCCCCC(=O)OCC(O)CO (stereo unspecified) | inhibitor [+]
10 | CCCCC/C=C/C/C=C/CCCCCCCC(=O)OCC(O)CO (stereo unspecified) [1-Monolinolein] | inhibitor [+]
11 | CCCCCCCCCCCCCCCC(=O)OCC(O)CO (stereo unspecified) [1-Monopalmitin] | inhibitor [+]
12 | CCCCCCCC(=O)OCC(O)CO (stereo unspecified) [MONOCTANOIN COMPONENT A] | inhibitor [+]
13 | CCCCCCCCCC(=O)OCC(O)CO (stereo unspecified) [MONOCTANOIN COMPONENT B] | inhibitor [+]
14 | CCCCCCCCCCCCCCCC(=O)O.OCC(O)CO [PALMITIC ACID + GLYCEROL] | is not an inhibitor [-]
15 | CCCCCCCCCCCCCCCC(=O)OCC(COC(=O)CCCCCCCCCCCCCCC)OC(=O)CCCCCCCCCCCCCCC [TRIPALMITIN] | is not an inhibitor [-]

molecular target: T1, ATP-dependent translocase ABCB1; test: TP_TRANSPORTER: Rhodamine 123 accumulation in Caco-2 cells; format: functional, cell-based
How it was run: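 Caco-2 monolayers (passages 40–66) grown 14 days on collagen-coated 24-well plates. Cells were equilibrated in HBSS with 4 mM bicarbonate and 10 mM HEPES, pH 7.4, then exposed to 15 μM rhodamine-123 ± sample (2 mg ml−1 extracts) for 2 h at 37°C. After ice-cold PBS/0.05% azide washes, fluorescence was read at ex 485/em 544 nm. Expressed as % of control, mean±s.d., n=4.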

Row | Activity | Molecule
16 | inhibitor [+] | BITTER MELON
